Assay [1] is described as follows: OD615 S. cerevisiae growth inhibition, permissive medium, pilot counter-assay, permissive growth control for S. cerevisiae lifespan shortening project (AID 705;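 active = growth inhibition above 25% in both replicates, a cutoff set 3 SD above the mean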). To be noted: OD615, 24 h, at 10 µM, hits give high values. A digest of the protocol: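 Material: engineered DeaD yeast; compound dosing: one dose 10 µM, DMSO 0.25% final; measure: yeast growth inhibition indicated by reduced 24 h OD615; detection: OD615 turbidity read; incubation: cells pre-grown 4 h, then 24 h compound exposure, 30 °C humidified; medium: permissive synthetic complete medium with raffinose and galactose carbon sources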

Assay [2] can be described thus: Restrictive medium S. cerevisiae growth inhibition, OD615, pilot screen of yeast lifespan reduction project, restrictive growth control (AID 706;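 active = growth inhibition above a set limit, 3 SD over mean compound inhibition, in both replicates, cut at about 43% in these data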;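 note: modified DeaD lifespan yeast strain shifted to restrictive glucose medium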). To be noted: OD615, 48 h, at 10 µM, hits give high values. In a few lines: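 material = engineered S. cerevisiae DeaD strain | medium = glucose-based CSMM-D restrictive medium | times = 4 h pre-incubation, 48 h exposure at 30 °C | technique = OD615 absorbance reading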

Assay [3] can be described thus: viability gain of MRP-1-high H69AR cells under doxorubicin, pilot screen, MRP-1 activator project, CellTiter-Glo, duplicate (AID 807;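 active = viability increase at or above a cutoff of the median across tested compounds plus 3 SD, cut at about 8.5% in these data, passing the limit was not always enough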;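 note: compound pretreatment 18-22 h then 72 h combined with doxorubicin; 0% = doxorubicin alone and 100% = vehicle without doxorubicin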). To be noted: H69AR viability with doxorubicin, CellTiter-Glo luminescence; at 10 µM; hits give high values. In general terms: Cellular ATP, detected with luciferase, serves as a proxy for viable cell number.
The nature of assay [4]: growth suppression of beta-catenin knockout HCT116, pilot screen, human colon tumor cells (AID 823;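 active = cell viability at or below a set limit in both duplicate runs, the limit being the all-compound median minus 4 SD, cut at about 23% in these data, passing the limit was not always enough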;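 note: 0% = wells killed by 20 µM Hyamine and 100% = untreated DMSO cell wells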). To be noted: CellTiter-Glo, 60 h, at 10 µM, hits give low values.
Assay [5] is described as follows: growth suppression of PTEN-deleted HCT116, pilot screen, cell-based, HCT116 clonal line, CellTiter-Glo (AID 824;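 active = viability at or below 27.92% in each of two runs, the all-compound median minus 4 SD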;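 note: 0% = 20 µM Hyamine control and 100% = vehicle cell control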). To be noted: 60 h, at 10 µM, hits give low values.
A short description of assay [6]: inhibitors of the yeast RAM network, pilot screen, dse1pr::URA3 reporter, 5-FOA selection (AID 869;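 active = inhibition over a set limit, the all-compound mean plus 3 SD, in both replicate runs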;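 note: 0% = DMSO wells with no growth and 100% = 10 µM 1-NA-PP1 with full growth; RAM network block rescues cells from 5-FOA so hits raise OD615 growth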). To be noted: S. cerevisiae dse1pr::URA3 5-FOA growth, OD615, 2 d; at 10 µM; hits give high values; strain carries analog-sensitive mutant Cbk1 kinase.
A short description of assay [7]: RAM signaling pathway blockade in yeast – S. cerevisiae, Pdr1DBD-CYC8 efflux-inhibited sensitized strain, primary screen (AID 1298).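 Note: 0% = DMSO untreated cells without growth and 100% = 10 µM 1-NA-PP1 full growth; higher means more yeast growth rescued from 5-FOA killing.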 As to conditions: S. cerevisiae cbk1-as DSE1-URA3 strain, 5-FOA growth OD615, 2 d; at 50 µM; hits give high values.

Unmarked numbers belong to inactive results. Records with an inconclusive call do not appear. Active and inactive are the calls of the source.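 Rule for the calls, unless noted: active = RAM network inhibition above 8.4% in each of two replicates, 3 SD over the compound average; inconclusive = above 8.4% inhibition in only one replicate; inactive = 8.4% inhibition or less in each replicate.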

As usually defined, the viability is a read-out of living cells in per cent, often relative to untreated cells. The inhibition is the change of the read-out against control, counted positive when it falls.

For `COc1cc(C(=O)Oc2c(CN3CCOCC3)cc(Cl)c3cccnc23)cc(OC)c1OC`, the figures for the growth inhibition in assay [1] and in assay [2] were -8.94% and -33.1%, respectively. Besides, in assay [3], the viability increase was -8.41%. In addition, the figures for the viability in assay [4] and in assay [5] were 6.72% (active) and 4.81% (active), respectively. The inhibition in assay [6] was 1.09%. Besides, in assay [7], the RAM network inhibition was 0.27%.
In the case of `COc1ccc2c(c1)CCc1c(C(=O)NCc3ccc(F)cc3)noc1-2`, the figures for the growth inhibition in assay [1] and in assay [2] were -8.49% and -0.25%, respectively. Besides, the viability increase in assay [3] is 1.03%. Besides, the viability in assay [4] is 100%; in assay [5], 103%. Moreover, in assay [6], the inhibition is 1.86%. Further, in assay [7], the RAM network inhibition is 4.87%.
As to `CCc1nnc(NC(=O)CN2CCOCC2)s1`, the growth inhibition was -2.81% in assay [1] and -19.4% in assay [2]. Moreover, in assay [3], the viability increase is -1.62%. Moreover, the viability in assay [4] was 95.8%; in assay [5], 101%. Also, the inhibition in assay [6] is 1.18%. Also, in assay [7], the RAM network inhibition was 6.14%.
For the compound `Nc1nonc1C(=O)NCCc1ccccc1`, the growth inhibition was -6.66% in assay [1] and 6.3% in assay [2]. In assay [3], the viability increase was -0.05%. Also, the viability was 116% in assay [4] and 99.6% in assay [5]. For the same compound, in assay [6], the inhibition is 0.71%. For the same compound, the RAM network inhibition in assay [7] was -0.76%.
For `O=C(C1CCCCN1S(=O)(=O)c1ccc(F)cc1)N1CCN(c2ccccc2F)CC1` (stereo unspecified), the figures for the growth inhibition in assay [1] and in assay [2] were -14.1% and -8.47%, respectively. The viability increase in assay [3] was -1.06%. For the same compound, the values for the viability in assay [4] and in assay [5] were 80.8% and 82.9%, respectively. Also, the inhibition in assay [6] is -0.01%. Moreover, the RAM network inhibition in assay [7] was 1.9%.
`COCn1c(-c2cccc(Br)c2)nc2ccccc21`: the growth inhibition in assay [1] is -10.2%; in assay [2] it was 3.42%. Further, the viability increase in assay [3] was -4.2%. For the same compound, the viability in assay [4] is 85.2%; in assay [5], 86.8%. Further, the inhibition in assay [6] was 1.17%. Moreover, the RAM network inhibition in assay [7] is 3.8%.
With `CCOc1ccccc1C1CC(c2ccc(F)cc2)Nc2nc(N)nn21` (stereo unspecified), the growth inhibition was -2.63% in assay [1] and 6.8% in assay [2]. In addition, the viability increase in assay [3] is 1.61%. In addition, the results for the viability in assay [4] and in assay [5] were 89.2% and 90.1%, respectively. The inhibition in assay [6] was 0.785%. Besides, the RAM network inhibition in assay [7] is 2.07%.
`C=C(C)Cn1c(SCC(=O)O)nc2c1c(=O)[nH]c(=O)n2C`: the growth inhibition was -15.9% in assay [1] and -14% in assay [2]. For the same compound, the viability increase in assay [3] is 1.02%. Besides, the viability in assay [4] is 96.7%; in assay [5], 98.8%. The inhibition in assay [6] was 0.63%. The RAM network inhibition in assay [7] was 3.24%.
`CCCOCCOC(=O)C1=C(C)NC(=O)NC1c1cc(Cl)c(O)c(OC)c1` (stereo unspecified): the growth inhibition in assay [1] is -3.46%; in assay [2], -0.16%. For the same compound, in assay [3], the viability increase was -0.57%. Further, the values for the viability in assay [4] and in assay [5] were 102% and 94.6%, respectively. Also, the inhibition in assay [6] is 0.265%. In addition, the RAM network inhibition in assay [7] was -1.04%.
Take `CN(C)Cc1nc2c([nH]1)c(=O)n(C)c(=O)n2C`: the growth inhibition was -6.75% in assay [1] and -18% in assay [2]. The viability increase in assay [3] was -1.31%. Also, the values for the viability in assay [4] and in assay [5] were 95.1% and 92.7%, respectively. Besides, in assay [6], the inhibition was 1%. For the same compound, the RAM network inhibition in assay [7] is 4.51%.
Regarding `CCCOc1nc2c(c(=O)n(C)c(=O)n2C)n1CCC`, the growth inhibition in assay [1] was -7.2%; in assay [2] it was -10.2%. Also, in assay [3], the viability increase is -2.13%. The viability in assay [4] was 82.2%; in assay [5], 86.6%. The inhibition in assay [6] was 1.4%. Moreover, in assay [7], the RAM network inhibition was -0.88%.
`COc1cc2c(cc1OC)CN(C(=O)C(C)(C)C)CC2`: the growth inhibition in assay [1] is -8.97%; in assay [2] it was -7.4%. The viability increase in assay [3] was 0.45%. Further, the viability in assay [4] was 105%; in assay [5] it was 96.7%. In assay [6], the inhibition is -0.13%. Besides, the RAM network inhibition in assay [7] was -0.98%.
In the case of `COc1ccc(CCNC(=O)CN2CCOc3ccccc32)cc1OC`, the growth inhibition in assay [1] was -23.7%; in assay [2], 13.9%. Moreover, the viability increase in assay [3] was -6.27%. Besides, the viability was 100% in assay [4] and 96.8% in assay [5]. For the same compound, the inhibition in assay [6] is 0.49%. Moreover, in assay [7], the RAM network inhibition was 1.27%.
`COC(=O)C1(C)Nc2ccccc2C(=O)N1c1ccccc1OC` (stereo unspecified): the growth inhibition was -17% in assay [1] and -23.6% in assay [2]. Also, the viability increase in assay [3] is -0.77%. Also, the viability in assay [4] was 103%; in assay [5] it was 88.5%. The inhibition in assay [6] is 1.97%. In addition, in assay [7], the RAM network inhibition is 5.8%.
For the compound `Cc1c(/C=N/n2cnnc2)c2ccccc2n1C`, the growth inhibition in assay [1] was -2.21%; in assay [2] it was 11.6%. Further, in assay [3], the viability increase is -1.49%. Moreover, the viability in assay [4] was 98.7%; in assay [5], 95.3%. Also, in assay [6], the inhibition was -0.13%. Further, in assay [7], the RAM network inhibition is 4.77%.
Regarding `COC(=O)C(C(=O)OC)=C(/C=C/N(C)C)N(C)C`, the figures for the growth inhibition in assay [1] and in assay [2] were -16.7% and -1.41%, respectively. Further, in assay [3], the viability increase was -0.39%. Further, the viability in assay [4] is 99.2%; in assay [5], 101%. Further, the inhibition in assay [6] is 1.26%. In addition, the RAM network inhibition in assay [7] is 2.7%.
With `Cc1occc1C(=O)NC1CCCCCC1`, the growth inhibition in assay [1] is -17.9%; in assay [2], -9.95%. Also, in assay [3], the viability increase is -0.64%. Besides, the results for the viability in assay [4] and in assay [5] were 95.5% and 96.6%, respectively. The inhibition in assay [6] is -0.355%. Besides, the RAM network inhibition in assay [7] was -0.22%.
In the case of `O=C(c1cc(-c2cccc(O)c2)on1)N1CCCCC1`, the growth inhibition in assay [1] was 0.145%; in assay [2] it was 10.4%. Also, the viability increase in assay [3] was 0.08%. The viability was 101% in assay [4] and 103% in assay [5]. Besides, the inhibition in assay [6] was -0.46%. Also, in assay [7], the RAM network inhibition is 4.74%.

Source of the values: PubChem BioAssay.
